Calls of active or inactive are those of the source. The calls are words filed in the database; no cut-off is given here.
How the values were obtained:
[1] = Selectivity index, ratio of TC50 for human HepG2 cells to EC50 for Trypanosoma brucei brucei 427; type: toxicity; conditions: read-out: Selectivity Index
[2] = Selectivity ratio of EC50 for antimalarial activity against Plasmodium falciparum C235 trophozoites to EC50 for atimalarial activity against Plasmodium falciparum D6 trophozoites; type: functional
[3] = Selectivity ratio of EC50 for antimalarial activity against Plasmodium falciparum W2 trophozoites to EC50 for atimalarial activity against Plasmodium falciparum D6 trophozoites; type: functional
[4] = tested on: Trypanosoma cruzi; assay: Antitrypanosomal activity against Trypanosoma cruzi Tulahuen intracellular amastigote harboring beta-galactosidase infected in mouse NIH/3T3 cells after 96 hrs by CPRG reagent based assay; type: functional, organism-based; conditions: NIH3T3, 96 h
[5] = tested on: Plasmodium falciparum; assay: Antimalarial activity against Plasmodium falciparum D6 trophozoites after 72 hrs by SYBR Green I dye-based fluorescence assay; type: functional, organism-based; conditions: D6, 72 h
Procedure, shortened: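 P. falciparum D6 strain; compounds run in duplicate or quadruplicate; EC50 determined from dose-response.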

[6] = Cytotoxicity against human HepG2 cells; type: cell-based; conditions: read-out: TC50 (the source's name)
[7] = Selectivity index, ratio of TC50 for mouse NIH/3T3 cells to EC50 for Trypanosoma cruzi Tulahuen intracellular amastigote harboring beta-galactosidase; type: toxicity, cell-based; conditions: read-out: Selectivity Index
Procedure, shortened: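 NIH 3T3 cells, the host line for intracellular T. cruzi amastigote culture, tested for toxicity. Selectivity = NIH3T3 TC50 / T. cruzi EC50.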

[8] = tested on: Trypanosoma brucei brucei; assay: Antitrypanosomal activity against Trypanosoma brucei brucei 427 after 48 hrs by presto blue dye based fluorescence assay; type: functional, organism-based; conditions: Trypanosoma brucei, 427, 48 h
[9] = Selectivity index, ratio of TC50 for human HepG2 cells to EC50 for Plasmodium falciparum D6 trophozoites; type: toxicity; conditions: read-out: Selectivity Index
Procedure, shortened: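 P. falciparum D6 screened in duplicate or quadruplicate. Selectivity = HepG2 TC50 / P. falciparum EC50.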

[10] = tested on: Trypanosoma brucei brucei; assay: Antitrypanosomal activity against Trypanosoma brucei brucei 427 at 5 uM after 48 hrs by presto blue dye based fluorescence assay relative to control; type: functional
Procedure, shortened: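 Single-concentration screen of bloodstream T. brucei cultures at 5 μM, 5 × 10^4 cells/mL; percent proliferation inhibition recorded.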

[11] = tested on: Leishmania major; assay: Antileishmanial activity against Leishmania major intracellular amastigotes harboring luciferase infected in mouse RAW264.7 cells after 96 hrs by luminescence assay; type: functional, organism-based; conditions: RAW264.7, 96 h
Procedure, shortened: (§1)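 L. major amastigotes screened in duplicate or quadruplicate. Selectivity derived as HepG2 TC50 / L. major EC50.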

[12] = Cytotoxicity against mouse NIH/3T3 cells; type: cell-based, NIH3T3; conditions: read-out: TC50 (the source's name)
[13] = Selectivity index, ratio of TC50 for human HepG2 cells to EC50 for Leishmania major intracellular amastigotes harboring luciferase infected in mouse RAW264.7 cells; type: toxicity, cell-based; conditions: read-out: Selectivity Index; procedure, shortened: as §1
[14] = tested on: Trypanosoma brucei; assay: Antiparasitic activity against Trypanosoma brucei; type: functional, organism-based
[15] = tested on: Trypanosoma brucei; assay: Inhibition of transferrin-647 uptake in Trypanosoma brucei Lister 427 at 9.5 uM after 3 hrs by propidium iodide staining based flow cytometry; type: functional, organism-based
[16] = tested on: Trypanosoma brucei; assay: Antitrypanosomal activity against Trypanosoma brucei Lister 427 assessed as increase in fraction of trypanosomes containing one 2K1N at 9.5 uM after 3 hrs by mCLING/DAPI staining based fluorescence microsocpic method; type: functional, organism-based
Procedure, shortened: (§2)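 Mid-log bloodstream T. brucei (5 × 10^5 cells/mL) exposed to compound or DMSO for 3 h, fixed, stained with mCLING plus DAPI for kinetoplast and nuclear DNA; kinetoplasts and nuclei per cell counted by fluorescence microscopy (n >120 cells); mean percentages over three biological replicates; distribution compared by Pearson χ2.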

[17] = tested on: Mus musculus; assay: Time at which plasma concentration stays above in vitro antitrypanosomal EC50 in Swiss Webster mouse at 130 mg/kg, po by LC-MS/MS analysis; type: ADME, organism-based; conditions: in vivo
[18] = tested on: Trypanosoma brucei; assay: Antitrypanosomal activity against Trypanosoma brucei Lister 427 infected in Swiss Webster mouse assessed as reduction in parasitemia at 130 mg/kg, po via gavage once daily for 10 days starting from 24 hrs post infection by hemocytometric method; type: functional, organism-based
Procedure, shortened: (§3)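 Mice, four per group, infected with 10^5 T. brucei Lister427 (day 0); from 24 h, 130 mg/kg by oral gavage once daily for 10 days in 10% NMP/90% PEG; controls received vehicle; parasitemia followed over time after infection; mean parasitemia compared by Student's t test.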

[19] = tested on: Trypanosoma brucei; assay: Antitrypanosomal activity against Trypanosoma brucei Lister 427 assessed as reduction in fraction of trypanosomes containing one nucleus at 9.5 uM after 3 hrs by mCLING/DAPI staining based fluorescence microsocpic method; type: functional, organism-based; procedure, shortened: as §2
[20] = tested on: Trypanosoma brucei; assay: Antitrypanosomal activity against Trypanosoma brucei Lister 427 infected in Swiss Webster mouse assessed as mouse survival at 130 mg/kg, po via gavage once daily for 10 days starting from 24 hrs post infection (reference value: 5 day); type: functional
Procedure, shortened: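 Mice, four per group, infected with 10^5 T. brucei Lister427 on day 0. From 24 h, oral gavage at 130 mg/kg once daily for 10 days in 10% NMP/90% PEG; controls received vehicle only. Parasitemia followed through and after dosing. Survival compared by chi-square analysis of Kaplan–Meier data.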

[21] = tested on: Trypanosoma brucei; assay: Antitrypanosomal activity against Trypanosoma brucei Lister 427 assessed as increase in fraction of trypanosomes containing one 2K2N at 9.5 uM after 3 hrs by mCLING/DAPI staining based fluorescence microsocpic method; type: functional, organism-based; procedure, shortened: as §2
[22] = tested on: Trypanosoma brucei; assay: Antitrypanosomal activity against Trypanosoma brucei Lister 427 assessed as reduction in fraction of trypanosomes containing one kinetoplast at 9.5 uM after 3 hrs by mCLING/DAPI staining based fluorescence microsocpic method; type: functional, organism-based; procedure, shortened: as §2
[23] = tested on: Mus musculus; assay: Toxicity in Swiss Webster mouse infected with Trypanosoma brucei Lister 427 at 130 mg/kg, po via gavage once daily for 10 days starting from 24 hrs post infection; type: organism-based; conditions: in vivo
Procedure, shortened: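 Infected mice (four per group; 10^5 T. brucei Lister427) dosed orally 130 mg/kg once daily for 10 days from 24 h post-infection, vehicle 10% NMP/90% PEG; observed for signs of toxicity.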

[24] = tested on: Trypanosoma brucei; assay: Antitrypanosomal activity against Trypanosoma brucei Lister 427 infected in Swiss Webster mouse assessed as reduction in parasitemia at 130 mg/kg, po via gavage once daily for 10 days starting from 24 hrs post infection measured on day 13 by hemocytometric method; type: functional, organism-based; procedure, shortened: as §3

SMILES | selectivity ratio [1] | Ratio EC50 [2] | Ratio EC50 [3] | EC50 [4] [µM] | EC50 [5] [µM] | CC50 [6] [µM] | selectivity ratio [7] | EC50 [8] [µM] | selectivity ratio [9] | Activity [10] [%] | EC50 [11] [µM] | CC50 [12] [µM] | selectivity ratio [13] | also measured
CN1CCN(CC#Cc2cc3c(Nc4ccc(OCc5cccc(F)c5)c(Cl)c4)ncnc3s2)CC1 | 15 | < 3 | < 3 | 3.5 | 0.26 | 15 | 1.9 | 1 | 58 | >75 | 8.1 | 6.7 | 1.9 | –
CCCN(CC#Cc1cc2c(Nc3ccc(OCc4cccc(F)c4)c(Cl)c3)ncnc2s1)CCC | – | < 3 | < 3 | 1.7 | 0.8 | 17 | 1.3 | – | 21 | 0 | 1.4 | 2.2 | 12 | –
CN1CCN(CC#Cc2cc3ncnc(Nc4ccc(OCc5cccc(F)c5)c(Cl)c4)c3s2)CC1 | 4.3 | < 3 | < 3 | 2.1 | 0.64 | 11 | 2.3 | 2.5 | 17 | >75 | > 15 | 4.8 | – | –
CN1CCN(CC#Cc2ccc3ncnc(Nc4ccc(OCc5cccc(F)c5)c(Cl)c4)c3c2)CC1 | 8.2 | < 3 | < 3 | 2.5 | 0.16 | 8.2 | 2.9 | 1 | 51 | >75 | 10 | 7.2 | 0.8 | –
Fc1cccc(COc2ccc(Nc3ncnc4sc(C#CCN5CCCC5)cc34)cc2Cl)c1 | – | < 3 | < 3 | – | 0.14 | > 30 | – | > 2.5 | > 214 | >75 | 4.3 | – | > 7 | –
Fc1cccc(COc2ccc(Nc3ncnc4sc(C#CCN5CCNCC5)cc34)cc2Cl)c1 | 4.1 | < 3 | < 3 | 0.61 | 0.38 | 7.7 | 6.4 | 1.9 | 20 | >75 | 9.1 | 3.9 | 0.85 | –
CS(=O)(=O)CCNCc1ccc(-c2ccc3ncnc(Nc4ccc(OCc5cccc(F)c5)c(Cl)c4)c3c2)o1 [LAPATINIB] | – | – | – | – | – | – | – | – | – | – | – | – | – | EC50 [14]: 1.4 to 1.5 µM
Fc1cccc(COc2ccc(Nc3ncnc4cc(C#CCN5CCCC5)sc34)cc2Cl)c1 | 18 | – | – | 1.8 | 1.3 | 4.9 | 3.6 | 0.28 | 3.8 | >75 | 4.1 | 6.4 | 1.2 | –
CN(C)CC#Cc1cc2c(Nc3ccc(OCc4cccc(F)c4)c(Cl)c3)ncnc2s1 | > 13 | – | – | 2.6 | 1.5 | > 32 | 16 | 2.5 | > 21 | >75 | 5.5 | 41 | > 5.8 | –
Fc1cccc(COc2ccc(Nc3ncnc4cc(C#C[C@@H]5CCCN5)sc34)cc2Cl)c1 | 44 | < 3 | < 3 | 3.7 | 0.94 | 9.6 | 2.7 | 0.22 | 10 | >75 | 4.2 | 10 | 2.3 | –
Fc1cccc(COc2ccc(Nc3ncnc4cc(C#C[C@H]5CCCN5)sc34)cc2Cl)c1 | – | – | – | – | – | – | – | 0.26 | – | – | – | – | – | inhibition [15]: inactive; Activity [16]: Active; Time [17]: <= 4 hr; Activity [18]: Active; Activity [19]: Active; Survival [20]: 7.5 days; Activity [21]: Active; Activity [22]: Active; Activity [23]: Non-Toxic; Activity [24]: inactive

Source: ChEMBL document CHEMBL4266004, “Series of Alkynyl-Substituted Thienopyrimidines as Inhibitors of Protozoan Parasite Proliferation” (ACS Med Chem Lett, 2018)
